Measurements gathered from unrelated publications.
Compare with care: the assays were run in different laboratories.
MMP2: 72 kDa type IV collagenase (MMP2, Homo sapiens, UniProt P08253)
ADRB2: Beta-2 adrenergic receptor (ADRB2, Homo sapiens, UniProt P07550)
CYP1B1: Cytochrome P450 1B1 (CYP1B1, Homo sapiens, UniProt Q16678)
PCNA: Proliferating cell nuclear antigen (PCNA, Homo sapiens, UniProt P12004)
Ntsr1: Neurotensin receptor type 1 (Ntsr1, Rattus norvegicus, UniProt P20789)
F10 trypsin-like site: Coagulation factor X, trypsin-like site (F10, Homo sapiens, UniProt P00742)

| Compound | target | assay | conditions | endpoint | value |
| --- | --- | --- | --- | --- | --- |
| NCC(O)c1ccc(O)c(O)c1F (centres unmarked) | Beta-2 adrenergic receptor (ADRB2, Homo sapiens, UniProt P07550, N293F) | ligand displacement, radioligand | cell membranes | Ki | 216 µM |
| C#CCOc1ccc(S(=O)(=O)CC2CS2)cc1 (racemic) | MMP2 | enzyme activity, inhibitor, fluorescence | – | IC50 | 7 µM |
| NCC(O)c1ccc(O)cc1 (centres unmarked) | ADRB2 | ligand displacement, radioligand | cell membranes | IC50 | 73.7 µM |
| CC(C)=CCc1c(O)cc2c(c1O)C(=O)C[C@@H](c1ccc(O)cc1)O2 | CYP1B1 | enzyme activity, inhibitor, fluorescence | 15 min, pH 7.4 | Ki | 0.23 µM |
| CC[C@H](C)[C@H](NC(=O)[C@H](CCCCN)NC(=O)[C@H](CO)NC(=O)[C@H](C)NC(=O)[C@H](CCCCN)NC(=O)[C@H](CCCCN)NC(=O)CNC(=O)[C@H](Cc1c[nH]cn1)NC(=O)[C@@H](N)CCC(N)=O)C(=O)N[C@H](C(=O)N[C@@H](CC(=O)O)C(=O)N[C@@H](Cc1c[nH]cn1)C(=O)N[C@@H](Cc1ccccc1)C(=O)N[C@@H](CCSC)C(=O)N[C@@H](CCCNC(=N)N)C(=O)N[C@@H](CC(C)C)C(=O)N1CCC[C@H]1C(=O)N[C@@H](CCCCN)C(=O)N[C@@H](C)C(=O)O)[C@@H](C)O | PCNA | binding, ITC | pH 7.4 | Kd | 2.45 µM |
| O=C(N[C@H](C(=O)O)C1CCCCC1)c1cc(-c2c(F)cccc2F)n(-c2ccnc3cc(Cl)ccc23)n1 | Ntsr1 | calcium signal, antagonist, fluorescence | – | Kb | > 10 µM |
| CC(C)(C)[C@H](NC(=O)[C@H](CCCNC(=N)N)NC(=O)Cc1ccc(CN)cc1)C(=O)N[C@@H](CCONC(=N)N)C(=O)NCc1ccc(C(=N)N)cc1 | F10 trypsin-like site | enzyme activity, inhibitor | pH 8 | Ki | 28 µM |
| CC[C@H](C)[C@H](NC(=O)[C@H](CCCCN)NC(=O)[C@H](CO)NC(=O)[C@H](CC(=O)O)NC(=O)[C@H](CCCCN)NC(=O)[C@H](CCCCN)NC(=O)CNC(=O)[C@H](Cc1c[nH]cn1)NC(=O)[C@@H](N)CCC(N)=O)C(=O)N[C@H](C(=O)N[C@@H](CC(=O)O)C(=O)N[C@@H](Cc1c[nH]cn1)C(=O)N[C@@H](Cc1ccccc1)C(=O)N[C@@H](C)C(=O)N[C@@H](CCCNC(=N)N)C(=O)N[C@@H](CC(C)C)C(=O)N1CCC[C@H]1C(=O)N[C@@H](CCCCN)C(=O)N[C@@H](C)C(=O)O)[C@@H](C)O | PCNA | binding, ITC | pH 7.4 | Kd | 1.65 µM |
| COc1ccc(-c2cc(C(=O)N[C@H](C(=O)O)C3CCCCC3)nn2-c2ccnc3cc(Cl)ccc23)c(OC)c1 | Ntsr1 | calcium signal, antagonist, fluorescence | – | Kb | > 10 µM |
| FC(F)(F)c1ccc2c(c1)[C@@H]1CNC[C@H]2C1 | Neuronal acetylcholine receptor subunit alpha-7 (CHRNA7, Homo sapiens, UniProt P36544) | cell-free assay | – | Ki | > 0.3 µM |
| O=C(CCCCCCNC(=O)c1cnc(N(c2ccccc2)c2ccccc2)nc1)NO | Polyamine deacetylase HDAC10 (HDAC10, Homo sapiens, UniProt Q969S8) | enzyme activity, inhibitor, fluorescence | – | IC50 | 0.466 µM |
| CCOC(=O)C(CC)(CCCSCCOCCOCCNc1ccc([N+](=O)[O-])c2nonc12)NC(=O)c1ccc(C2CC2)c(Cc2ccc(F)cc2)n1 (racemic) | Cannabinoid receptor 2 (CNR2, Homo sapiens, UniProt P34972) | cAMP, agonist | – | EC50 | 0.0047 µM |
| CCCCOc1ccc(C(=O)CCN2CCCCC2)cc1 | Histamine H3 receptor (HRH3, Homo sapiens, UniProt Q9Y5N1) | ligand displacement, radioligand | – | IC50 | 3.89 µM |
| c1ccc2c(c1)-c1cccc3cccc-2c13 | CYP1B1 | binding, absorbance | pH 7.4 | Kd | 1.6 µM |
| CC[C@H](C)[C@H](NC(=O)[C@H](CCCCN)NC(=O)[C@H](CO)NC(=O)[C@H](CC(=O)O)NC(=O)[C@H](CCCCN)NC(=O)[C@H](CCCCN)NC(=O)CNC(=O)[C@H](Cc1c[nH]cn1)NC(=O)[C@@H](N)CCC(N)=O)C(=O)N[C@H](C(=O)N[C@@H](CC(=O)O)C(=O)N[C@@H](Cc1c[nH]cn1)C(=O)N[C@@H](Cc1ccccc1)C(=O)N[C@@H](CCSC)C(=O)N[C@@H](CCCNC(=N)N)C(=O)N[C@@H](CC(C)C)C(=O)N1CCC[C@H]1C(=O)N[C@@H](CCCCN)C(=O)N[C@@H](C)C(=O)O)[C@@H](C)O | PCNA | binding, ITC | pH 7.4 | Kd | 3.28 µM |
| CC(C)(C)[C@H](NC(=O)[C@H](CCCNC(=N)N)NC(=O)Cc1ccc(CNC(=N)N)cc1)C(=O)N[C@@H](CCCNC(=N)N)C(=O)NCc1ccc(C(=N)N)cc1 | F10 trypsin-like site | enzyme activity, inhibitor | pH 8 | Ki | 7.1 µM |
| NCC(O)c1cc(O)c(O)cc1F (centres unmarked) | Beta-2 adrenergic receptor (ADRB2, Homo sapiens, UniProt P07550, N293A) | ligand displacement, radioligand | cell membranes | Ki | 5450 µM |
| C[C@H](N)Cn1ncc2ccc3c(c21)CCCO3 | ADRB2 | ligand displacement, radioligand | – | IC50 | 0.48 µM |
| CC[C@H](C)[C@H](NC(=O)[C@H](CCCCN)NC(=O)[C@H](CO)NC(=O)[C@H](CC(=O)O)NC(=O)[C@H](CCCCN)NC(=O)[C@H](CCCCN)NC(=O)CNC(=O)[C@H](Cc1c[nH]cn1)NC(=O)[C@@H](N)CCC(N)=O)C(=O)N[C@H](C(=O)N[C@@H](C)C(=O)N[C@@H](Cc1c[nH]cn1)C(=O)N[C@@H](Cc1ccccc1)C(=O)N[C@@H](CCSC)C(=O)N[C@@H](CCCNC(=N)N)C(=O)N[C@@H](CC(C)C)C(=O)N1CCC[C@H]1C(=O)N[C@@H](CCCCN)C(=O)N[C@@H](C)C(=O)O)[C@@H](C)O | PCNA | binding, ITC | pH 7.4 | Kd | 8.67 µM |
| COc1cccc(OC)c1-c1cc(C(=O)NC2(C(=O)O)CCCCC2)nn1-c1ccc(F)cc1 | Ntsr1 | calcium signal, antagonist, fluorescence | – | Kb | > 10 µM |
| CC(C)(C)[C@H](NC(=O)[C@H](CCONC(=N)N)NC(=O)Cc1ccc(CN)cc1)C(=O)N[C@@H](CCCCN)C(=O)NCc1ccc(C(=N)N)cc1 | F10 trypsin-like site | enzyme activity, inhibitor | pH 8 | Ki | 18 µM |
| CN1[C@@H]2C[C@@H](OC(=O)[C@H](CO)c3ccccc3)C[C@H]1[C@@H]1O[C@@H]12 | Ileal sodium/bile acid cotransporter (SLC10A2, Homo sapiens, UniProt Q12908) | transporter uptake, inhibitor | – | Ki | 6450 µM |
| CC[C@H](C)[C@H](NC(=O)[C@H](CCCCN)NC(=O)[C@H](CO)NC(=O)[C@H](CC(=O)O)NC(=O)[C@H](CCCCN)NC(=O)[C@H](CCCCN)NC(=O)CNC(=O)[C@H](Cc1c[nH]cn1)NC(=O)[C@@H](N)CCC(N)=O)C(=O)N[C@H](C(=O)N[C@@H](CC(=O)O)C(=O)N[C@@H](C)C(=O)N[C@@H](Cc1ccccc1)C(=O)N[C@@H](CCSC)C(=O)N[C@@H](CCCNC(=N)N)C(=O)N[C@@H](CC(C)C)C(=O)N1CCC[C@H]1C(=O)N[C@@H](CCCCN)C(=O)N[C@@H](C)C(=O)O)[C@@H](C)O | PCNA | binding, ITC | pH 7.4 | Kd | 126 µM |
| CCC#CCOc1ccc(S(=O)(=O)CC2CS2)cc1 (racemic) | MMP2 | enzyme activity, inhibitor, fluorescence | – | IC50 | 14 µM |
| CC[C@H](C)[C@H](NC(=O)[C@H](CC(C)C)NC(=O)[C@H](CO)NC(=O)[C@H](CC(=O)O)NC(=O)[C@H](CCCCN)NC(=O)[C@H](CCCCN)NC(=O)CNC(=O)[C@H](Cc1c[nH]cn1)NC(=O)[C@@H](N)CCC(N)=O)C(=O)N[C@H](C(=O)N[C@@H](CC(=O)O)C(=O)N[C@@H](Cc1c[nH]cn1)C(=O)N[C@@H](Cc1ccccc1)C(=O)N[C@@H](CCSC)C(=O)N[C@@H](CCCNC(=N)N)C(=O)N[C@@H](CC(C)C)C(=O)N1CCC[C@H]1C(=O)N[C@@H](CCCCN)C(=O)N[C@@H](C)C(=O)O)[C@@H](C)O | PCNA | binding, ITC | pH 7.4 | Kd | 4.55 µM |
| O=C(N[C@H]1COC(=O)[C@@H](NC(=O)c2cccc(O)c2[O-])COC(=O)[C@@H](NC(=O)c2cccc(O)c2[O-])COC1=O)c1cccc(O)c1[O-].[Fe+3] | Neutrophil gelatinase-associated lipocalin (LCN2, Homo sapiens, UniProt P80188, C107S) | binding, fluorescence | pH 7.4 | Kd | 0.00041 µM |
